Columns and labels:
[1] = melting temperature; fluorescence melt of hairpins on a sequencing array, two-state fit, raised by 9.35 °C to match UV melts; conditions: sodium 0.088 M
Summary of the method: (§1)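 With Cy3 and quencher oligos annealed, library hairpins on a sequenced MiSeq flow cell were imaged for Cy3 fluorescence in 50 mM Na-HEPES pH 8.0, 25 mM NaCl, in 2.5 °C steps up to 60 °C. Melting temperature and folding enthalpy were derived from bootstrapped two-state fits of signals normalised to pre-quench Cy3 and to control constructs. Four replicates were combined by inverse variance, with fitted temperatures raised by 9.35 °C to match UV melts.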

[2] = folding enthalpy; higher = less favourable; fluorescence melt of hairpins on a sequencing array, two-state fit; conditions: sodium 0.088 M
Summary of the method: as §1

GATCAATCCTTTGATC ((((((....))))))
Tm [1]: 48.6 °C | folding enthalpy [2]: -39.3 kcal/mol

GATCAATCGATTGATC ((((((....))))))
Tm [1]: 51.3 °C | folding enthalpy [2]: -53.5 kcal/mol

GATCAATCGCTTGATC ((((((....))))))
Tm [1]: 45.5 °C | folding enthalpy [2]: -44.9 kcal/mol

GATCAATCTTTGATC ((((((...))))))
Tm [1]: 44.6 °C | folding enthalpy [2]: -28.2 kcal/mol

GATCAATGAGTTGATC ((((((....))))))
Tm [1]: 48.4 °C | folding enthalpy [2]: -37.1 kcal/mol

GATCAATGATTGATC ((((((...))))))
Tm [1]: 40.6 °C | folding enthalpy [2]: -29.9 kcal/mol

GATCAATGTTTGATC ((((((...))))))
Tm [1]: 43.8 °C | folding enthalpy [2]: -30.8 kcal/mol

GATCAATTAATTGATC ((((((....))))))
Tm [1]: 48.8 °C | folding enthalpy [2]: -42 kcal/mol

GATCAATTAGTTGATC ((((((....))))))
Tm [1]: 45.6 °C | folding enthalpy [2]: -35 kcal/mol

GATCAATTGCTTGATC ((((((....))))))
Tm [1]: 43.5 °C | folding enthalpy [2]: -33.7 kcal/mol

GATCACAAAGTGATC ((((((...))))))
Tm [1]: 61 °C | folding enthalpy [2]: -38.2 kcal/mol

GATCACAACTGTGATC ((((((....))))))
Tm [1]: 58.9 °C | folding enthalpy [2]: -37.4 kcal/mol

GATCACAAGAGTGATC ((((((....))))))
Tm [1]: 54.5 °C | folding enthalpy [2]: -33.1 kcal/mol

GATCACAAGTGTGATC ((((((....))))))
Tm [1]: 56.4 °C | folding enthalpy [2]: -39 kcal/mol

GATCACACACGTGATC ((((((....))))))
Tm [1]: 57.9 °C | folding enthalpy [2]: -35.8 kcal/mol

GATCACACCGTGATC ((((((...))))))
Tm [1]: 60.6 °C | folding enthalpy [2]: -38.5 kcal/mol

GATCACACTGGTGATC ((((((....))))))
Tm [1]: 56.4 °C | folding enthalpy [2]: -36.1 kcal/mol

GATCACAGTTGTGATC ((((((....))))))
Tm [1]: 60.4 °C | folding enthalpy [2]: -35.7 kcal/mol

GATCACATAGGTGATC ((((((....))))))
Tm [1]: 55.8 °C | folding enthalpy [2]: -39.1 kcal/mol

GATCACATAGTGATC ((((((...))))))
Tm [1]: 62.4 °C | folding enthalpy [2]: -40 kcal/mol

GATCACATGCGTGATC ((((((....))))))
Tm [1]: 57.8 °C | folding enthalpy [2]: -38.4 kcal/mol

GATCACCAAGTGATC ((((((...))))))
Tm [1]: 52.5 °C | folding enthalpy [2]: -36.8 kcal/mol

GATCACCACTGTGATC ((((((....))))))
Tm [1]: 56.1 °C | folding enthalpy [2]: -43.5 kcal/mol

GATCACCAGGGTGATC ((((((....))))))
Tm [1]: 62.2 °C | folding enthalpy [2]: -36.5 kcal/mol

GATCACCATGTGATC ((((((...))))))
Tm [1]: 59.2 °C | folding enthalpy [2]: -33 kcal/mol

GATCACCCACGTGATC ((((((....))))))
Tm [1]: 56.5 °C | folding enthalpy [2]: -47 kcal/mol

GATCACCCATGTGATC ((((((....))))))
Tm [1]: 55.7 °C | folding enthalpy [2]: -33.8 kcal/mol

GATCACCCCAGTGATC ((((((....))))))
Tm [1]: 60 °C | folding enthalpy [2]: -44.7 kcal/mol

GATCACCGAAAGGTTATC (((.(((....))).)))
Tm [1]: 40.4 °C | folding enthalpy [2]: -27.7 kcal/mol

GATCACCGGAGTGATC ((((((....))))))
Tm [1]: 57.7 °C | folding enthalpy [2]: -41.2 kcal/mol

GATCACCGTAGTGATC ((((((....))))))
Tm [1]: 57 °C | folding enthalpy [2]: -51.1 kcal/mol

GATCACCTGAGTGATC ((((((....))))))
Tm [1]: 57 °C | folding enthalpy [2]: -35.8 kcal/mol

GATCACCTGGTGATC ((((((...))))))
Tm [1]: 58.1 °C | folding enthalpy [2]: -33.1 kcal/mol

GATCACCTTAGTGATC ((((((....))))))
Tm [1]: 59.3 °C | folding enthalpy [2]: -39.1 kcal/mol

GATCACGAAAGTGCTATC ((((((....)))..)))
Tm [1]: 26.1 °C | folding enthalpy [2]: -12.1 kcal/mol

GATCACGAACGTGATC ((((((....))))))
Tm [1]: 67.3 °C | folding enthalpy [2]: -42.4 kcal/mol

GATCACGACCGTGATC ((((((....))))))
Tm [1]: 63.6 °C | folding enthalpy [2]: -46.1 kcal/mol

GATCACGCAGGTGATC ((((((....))))))
Tm [1]: 64.2 °C | folding enthalpy [2]: -39.6 kcal/mol

GATCACGCCGGTGATC ((((((....))))))
Tm [1]: 60.7 °C | folding enthalpy [2]: -38.7 kcal/mol

GATCACGGCCGTGATC ((((((....))))))
Tm [1]: 66.3 °C | folding enthalpy [2]: -49.1 kcal/mol

GATCACGTCGGTGATC ((((((....))))))
Tm [1]: 59.7 °C | folding enthalpy [2]: -36.5 kcal/mol

GATCACGTGCGTGATC ((((((....))))))
Tm [1]: 59.7 °C | folding enthalpy [2]: -45.1 kcal/mol

GATCACTACTGTGATC ((((((....))))))
Tm [1]: 56.5 °C | folding enthalpy [2]: -42 kcal/mol

GATCACTAGCGTGATC ((((((....))))))
Tm [1]: 55.1 °C | folding enthalpy [2]: -41.8 kcal/mol

GATCACTATAGTGATC ((((((....))))))
Tm [1]: 58.8 °C | folding enthalpy [2]: -38.1 kcal/mol

GATCACTCAGTGATC ((((((...))))))
Tm [1]: 58.3 °C | folding enthalpy [2]: -35.5 kcal/mol

GATCACTCTGTGATC ((((((...))))))
Tm [1]: 61.6 °C | folding enthalpy [2]: -35.8 kcal/mol

GATCACTGAAGTGATC ((((((....))))))
Tm [1]: 56.8 °C | folding enthalpy [2]: -36.4 kcal/mol

GATCACTGCGTGATC ((((((...))))))
Tm [1]: 61 °C | folding enthalpy [2]: -26.3 kcal/mol

GATCACTTAGTGATC ((((((...))))))
Tm [1]: 58.6 °C | folding enthalpy [2]: -37 kcal/mol

GATCACTTCAGTGATC ((((((....))))))
Tm [1]: 63.9 °C | folding enthalpy [2]: -46.6 kcal/mol

GATCACTTGCGTGATC ((((((....))))))
Tm [1]: 55.9 °C | folding enthalpy [2]: -40.7 kcal/mol

GATCAGAATCCTGATC ((((((....))))))
Tm [1]: 46.9 °C | folding enthalpy [2]: -31 kcal/mol

GATCAGACGTCTGATC ((((((....))))))
Tm [1]: 55 °C | folding enthalpy [2]: -60.5 kcal/mol

GATCAGACTCTGATC ((((((...))))))
Tm [1]: 47.1 °C | folding enthalpy [2]: -35 kcal/mol

GATCAGAGTCTGATC ((((((...))))))
Tm [1]: 47.4 °C | folding enthalpy [2]: -39.1 kcal/mol

GATCAGATAACTGATC ((((((....))))))
Tm [1]: 46.8 °C | folding enthalpy [2]: -34.5 kcal/mol

GATCAGATCACTGATC ((((((....))))))
Tm [1]: 49.9 °C | folding enthalpy [2]: -28.6 kcal/mol

GATCAGATCTCTGATC ((((((....))))))
Tm [1]: 50.7 °C | folding enthalpy [2]: -40 kcal/mol

GATCAGATTCCTGATC ((((((....))))))
Tm [1]: 48.5 °C | folding enthalpy [2]: -39 kcal/mol

GATCAGATTCTGATC ((((((...))))))
Tm [1]: 48.5 °C | folding enthalpy [2]: -29.7 kcal/mol

GATCAGCAGCTGATC ((((((...))))))
Tm [1]: 48.8 °C | folding enthalpy [2]: -48.4 kcal/mol

GATCAGCCAACTGATC ((((((....))))))
Tm [1]: 49.6 °C | folding enthalpy [2]: -33.8 kcal/mol

GATCAGCCCTCTGATC ((((((....))))))
Tm [1]: 50.1 °C | folding enthalpy [2]: -35.3 kcal/mol

GATCAGCCTTCTGATC ((((((....))))))
Tm [1]: 48.5 °C | folding enthalpy [2]: -37.9 kcal/mol

GATCAGCGAAAGCTTATC (((.(((....))).)))
Tm [1]: 38.9 °C | folding enthalpy [2]: -20.2 kcal/mol

GATCAGCGACTGATC ((((((...))))))
Tm [1]: 46.8 °C | folding enthalpy [2]: -33.1 kcal/mol

GATCAGCGCACTGATC ((((((....))))))
Tm [1]: 52.5 °C | folding enthalpy [2]: -40.4 kcal/mol

GATCAGCGTCTGATC ((((((...))))))
Tm [1]: 49.9 °C | folding enthalpy [2]: -38.8 kcal/mol

GATCAGCGTGCTGATC ((((((....))))))
Tm [1]: 67.2 °C | folding enthalpy [2]: -37.1 kcal/mol

GATCAGCTACCTGATC ((((((....))))))
Tm [1]: 48.9 °C | folding enthalpy [2]: -40 kcal/mol

GATCAGCTCCTGATC ((((((...))))))
Tm [1]: 50 °C | folding enthalpy [2]: -43.2 kcal/mol

GATCAGCTGCTGATC ((((((...))))))
Tm [1]: 50.7 °C | folding enthalpy [2]: -47.7 kcal/mol

GATCAGCTGGCTGATC ((((((....))))))
Tm [1]: 64.4 °C | folding enthalpy [2]: -34.1 kcal/mol

GATCAGCTGTCTGATC ((((((....))))))
Tm [1]: 50.3 °C | folding enthalpy [2]: -38.9 kcal/mol

GATCAGCTTCCTGATC ((((((....))))))
Tm [1]: 49.6 °C | folding enthalpy [2]: -44.1 kcal/mol

GATCAGGAACTGATC ((((((...))))))
Tm [1]: 60.6 °C | folding enthalpy [2]: -39.4 kcal/mol

GATCAGGATCTGATC ((((((...))))))
Tm [1]: 48 °C | folding enthalpy [2]: -32.1 kcal/mol

GATCAGGCAGCTGATC ((((((....))))))
Tm [1]: 52.4 °C | folding enthalpy [2]: -34.2 kcal/mol

GATCAGGCTCCTGATC ((((((....))))))
Tm [1]: 52.5 °C | folding enthalpy [2]: -42.8 kcal/mol

GATCAGGCTGCTGATC ((((((....))))))
Tm [1]: 50.4 °C | folding enthalpy [2]: -46.2 kcal/mol

GATCAGGCTTCTGATC ((((((....))))))
Tm [1]: 50.3 °C | folding enthalpy [2]: -37.1 kcal/mol

GATCAGGGACCTGATC ((((((....))))))
Tm [1]: 54.3 °C | folding enthalpy [2]: -50.5 kcal/mol

GATCAGGGTACTGATC ((((((....))))))
Tm [1]: 55.5 °C | folding enthalpy [2]: -41 kcal/mol

GATCAGGGTTCTGATC ((((((....))))))
Tm [1]: 50.8 °C | folding enthalpy [2]: -42.1 kcal/mol

GATCAGGTCTCTGATC ((((((....))))))
Tm [1]: 53.4 °C | folding enthalpy [2]: -50.3 kcal/mol

GATCAGGTGCCTGATC ((((((....))))))
Tm [1]: 51.6 °C | folding enthalpy [2]: -37 kcal/mol

GATCAGGTGTCTGATC ((((((....))))))
Tm [1]: 50.9 °C | folding enthalpy [2]: -40.2 kcal/mol

GATCAGTAACCTGATC ((((((....))))))
Tm [1]: 47.4 °C | folding enthalpy [2]: -27.6 kcal/mol

GATCAGTAATCTGATC ((((((....))))))
Tm [1]: 48.6 °C | folding enthalpy [2]: -36 kcal/mol

GATCAGTAGACTGATC ((((((....))))))
Tm [1]: 51.5 °C | folding enthalpy [2]: -40.7 kcal/mol

GATCAGTCACTGATC ((((((...))))))
Tm [1]: 50.1 °C | folding enthalpy [2]: -39.9 kcal/mol

GATCAGTCTTCTGATC ((((((....))))))
Tm [1]: 51.2 °C | folding enthalpy [2]: -37.8 kcal/mol

GATCAGTGAACTGATC ((((((....))))))
Tm [1]: 52.6 °C | folding enthalpy [2]: -36.2 kcal/mol

GATCAGTGATCTGATC ((((((....))))))
Tm [1]: 50.2 °C | folding enthalpy [2]: -36.1 kcal/mol

GATCAGTGCCCTGATC ((((((....))))))
Tm [1]: 49.9 °C | folding enthalpy [2]: -29.9 kcal/mol
